Only some compounds are listed: those with a hit (about 1.8% of all), similar ones and a draw of the others.
LMPTP block = blocks human LMPTP phosphatase. recombinant LMPTP-A, OMFP fluorogenic substrate, fluorescence intensity. inhibition, % at 20 µM. 360,000 tested, 0.22% active;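 active = compounds that cut the enzyme signal by at least half of the control window in the single-dose screen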
Target sequence (P24666 whole entry, looked up): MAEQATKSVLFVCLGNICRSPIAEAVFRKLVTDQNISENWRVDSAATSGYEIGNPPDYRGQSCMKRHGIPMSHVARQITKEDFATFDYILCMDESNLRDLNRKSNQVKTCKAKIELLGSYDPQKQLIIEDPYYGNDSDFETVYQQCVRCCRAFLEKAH
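material = LMPTP-A | quantity = 0.625 nM enzyme | reagent = OMFP substrate, 400 µM final | buffer or medium = Bis-Tris pH 6.0, DTT, detergent | detection = endpoint fluorescence intensity from OMFP dephosphorylation | dosing = single 20 µM dose | read-out basis = % inhibition relative to no-enzyme and uninhibited control wells | control set = no-enzyme and uninhibited controls | timing = 50 min at room temperature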
Scp1 inh = Scp-1 (human) phosphatase inhibition. Recombinant Scp1, phosphopeptide, malachite green phosphate absorbance. inhibition, % at 20 µM. 340,000 tested, 0.88% active;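 active = inhibition above about 50% at 20 µM, limit read from the data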
Target sequence (Q9GZU7 76-261 limits assumed): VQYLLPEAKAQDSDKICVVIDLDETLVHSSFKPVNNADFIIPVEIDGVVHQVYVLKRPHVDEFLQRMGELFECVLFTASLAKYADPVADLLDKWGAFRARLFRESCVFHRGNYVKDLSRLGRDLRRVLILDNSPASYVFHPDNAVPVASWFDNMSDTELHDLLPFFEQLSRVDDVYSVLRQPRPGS
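Assay system: SCP-1 catalytic fragment, aa 76-261 | Buffer or medium: Tris acetate buffer pH 5.5 with MgCl2 and Tween-20 | Compound: One concentration, 20 µM, with 1.0% DMSO | Also added: Phospho 17-mer peptide substrate | Signal: Absorbance at 630 nm | Incubation: 45 min enzyme reaction at room temperature | Measure: % inhibition of SCP-1 phosphate liberation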
HKDC1 inh = HKDC1 (human) hexokinase inhibition. Q2TB90. recombinant HKDC1, G6PDH/diaphorase resazurin coupled fluorescence. inhibition, % at 20 µM. 340,000 tested, 0.16% active;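 active = inhibition above about 35% when tested at 20 µM, limit read from the data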
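Assay system: recombinant HKDC1 hexokinase; detection: coupled resazurin fluorescence, excitation 525 nm, emission 613 nm; benchmarks: DMSO-plus-enzyme-mix negative control, buffer-substituted positive control; compound dosing: single 20 µM dose; schedule: 90 min at room temperature in dark; also added: glucose plus 1 mM ATP as hexokinase substrates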
STEP inh = STEP (human) phosphatase inhibition; inhibition, % at 20 µM; 360,000 tested, 0.25% active; P54829; AID 588621; recombinant STEP, OMFP fluorogenic substrate, fluorescence;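 active = inhibition at 20 µM, scaled per plate between control wells, above about 37%, limit read from the data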
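Assay system: isolated STEP enzyme / Timing: 20 min at room temperature, dark / Doses: 20 µM, 1% DMSO / Technique: fluorescence intensity, excitation 480 nm, emission 540 nm / Reagent: fluorogenic phosphatase substrate OMFP at 25 µM final / Measure: percent inhibition scaled to no-enzyme and uninhibited-enzyme controls, plate-pattern corrected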
SUMO1 PPI mod = SUMO1-SIM interaction modulation. P63165. SUMO1 binding to a labelled peptide, TR-FRET, 1 h. inhibition, % at 20 µM. 360,000 tested, 0.33% active; in the data active = inhibition above about 37%
Target sequence (P63165 whole entry, looked up): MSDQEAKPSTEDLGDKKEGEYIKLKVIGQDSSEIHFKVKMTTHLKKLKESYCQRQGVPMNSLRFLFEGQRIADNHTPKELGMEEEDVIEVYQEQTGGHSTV
DNMT1 inh = blocks human DNA methyltransferase DNMT1; 360,000 tested, 0.83% active; DNMT1 molecular beacon, Hinp1I cleavage, fluorescence; inhibition (reported as % activation of signal), % at 10 µM; AID 588458; P26358; in the data active = inhibition above about 50%
DNMT1 confirm = confirmation of human DNMT1 inhibitors; DNMT1 molecular beacon HinP1I cleavage, fluorescence; inhibition, % at 10 µM; shares compounds with DNMT1 inh; 2,300 tested, 8% active;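 active = average inhibition of at least 30% in the single-concentration confirmation test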
Beacon interf = shows spectral interference in the DNMT1 beacon assay; shares compounds with DNMT1 inh; DNMT1 molecular beacon spectral interference counterscreen, fluorescence 485/520; activation (fluorescence interference), % at 10 µM; 2,300 tested, 1% active;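 active = activation of at least 30% at 10 µM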;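 note: DNMT1 catalytic domain with a HinP1I cleavage step and a FAM/dabcyl DNA beacon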
A number is an active result; – = inactive; · = no result shown.

SMILES	LMPTP block	Scp1 inh	HKDC1 inh	STEP inh	SUMO1 PPI mod	DNMT1 inh	DNMT1 confirm	Beacon interf
CCOC(=O)C(C(=O)Nc1cccc(C)c1)C1CCCCC1 (stereo not drawn)	–	–	–	–	–	–	·	·
O=C(N/N=C/c1ccccn1)c1cc(-c2cccc3ccccc23)n[nH]1	–	–	–	–	–	–	·	·
COCCOC(=O)c1[nH]c2c(c1C)C(=O)CC(c1ccco1)C2 (stereo not drawn)	–	82.7	–	–	–	73.5	–	–
COc1cc2oc(=O)cc(-c3ccc(-c4ccc(OC(F)(F)F)cc4)cc3)c2c(OC)c1OC	–	–	–	–	–	61	–	–
O=C(Nc1ccc(S(=O)(=O)Nc2nccs2)cc1)c1ccncc1	–	·	·	–	–	–	·	·
CCS(=O)(=O)N1CCN=C1SCc1ccc(F)cc1	–	–	–	–	–	–	·	·
CCOC(=O)N1CCC(Nc2c(NCCCN(CC)CC)c(=O)c2=O)CC1	–	–	–	–	–	–	·	·
Cc1cc(Cl)ccc1N=c1ssnc1Cl	–	–	–	–	–	–	·	·
COC(=O)c1ccc(NC(=O)c2ccc(NC(=O)c3ccco3)cc2)cc1	–	–	–	–	54	58	–	–
Brc1cccc(-c2nc(-c3ccncc3)no2)c1	–	–	–	–	–	–	·	·
Cc1ccc(/C=C(\NC(=O)c2ccccc2)C(=O)N2CCCC2C(=O)O)cc1 (stereo not drawn)	–	–	–	–	–	–	·	·
NC(=O)CC(NC(=O)Cc1cccc2ccccc12)c1ccc(NC2CCCCCCC2)c([N+](=O)[O-])c1 (stereo not drawn)	–	–	–	–	–	60	–	–
Cc1ccc(C(=O)OCC(=O)N(CC(C)C)c2c(N)n(Cc3ccccc3)c(=O)[nH]c2=O)cc1[N+](=O)[O-]	–	–	–	–	–	–	·	·
O=C(O)/C=C\C(=O)Nc1cccc(NC(=O)c2ccccc2)c1	–	–	–	–	–	–	·	·
COc1ccc(Cl)cc1C(=O)NCCN(C)C	–	–	–	–	–	–	·	·
CCCCn1c(N)c(-c2nc3ccccc3o2)c2c([N+](=O)[O-])nn(CC)c(=O)c21	–	–	–	–	–	55.9	–	–
Cc1ccc(C(CCN(Cc2ccccc2)C(=O)c2ccco2)c2ccco2)cc1 (stereo not drawn)	–	–	–	–	–	56	–	–
Cc1cccc(NC(=O)CSc2cc(C)c(C#N)c3nc4ccccc4n23)c1	–	–	–	–	–	52	–	–
O=C(O)C/C(=C\c1cc(Cl)c2c(c1)OCO2)c1nc2ccccc2s1	–	–	–	–	–	53	–	–
COc1ccc(C(=O)NCCCC2CCCC2)cc1OC1CCN(C(C)C)CC1	–	·	·	–	–	–	·	·
O=C(O)c1cc(O)c2c(c1)C(=O)c1cc(O)cc(O)c1C2=O	–	64	–	–	–	81	–	–
CCCCN(CC)CCNc1c(NC2CCN(C(=O)OCC)CC2)c(=O)c1=O	–	–	–	–	–	66	–	–
Cc1ccc(-c2cc(C(=O)Nc3ccc(S(=O)(=O)N4CC(C)OC(C)C4)cc3)[nH]n2)c(O)c1 (stereo not drawn)	–	–	–	–	–	124	–	–
COc1ccc(NC(=O)c2ccco2)c2ccccc12	–	–	–	–	–	–	·	·
Cc1ccc(C)c(Cn2nnc3c(=O)[nH]c(C(=O)NCc4ccco4)nc32)c1	–	–	–	–	–	52	–	–
COc1ccccc1C#Cc1cnc2c(c1)C(=O)N([C@H](C)CO)C[C@H](C)[C@@H](CN(C)S(=O)(=O)c1cn(C)cn1)O2	–	·	·	–	–	100	–	–
Nc1ccn(CC(=O)NCc2ccc3[nH]ccc3c2)c(=O)n1	–	–	–	–	–	–	·	·
CCCCn1nnnc1NCc1ccc(N2CCCC2)cc1	–	–	–	–	–	70	–	–

Source: PubChem (Sanford-Burnham Center for Chemical Genomics)
